Consider one compound from ChEMBL document CHEMBL2346641, “Discovery of disubstituted piperidines and homopiperidines as potent dual NK1 receptor antagonists-serotonin reuptake transporter inhibitors for the treatment of depression” (Bioorg Med Chem, 2013).

The subject of data set [1] is Gerbillinae. Briefly: Antidepressant activity in gerbil assessed as decrease in immobility time at 0.3 to 3 mg/kg, ip administered for 30 mins prior to testing measured for 6 mins by forced swimming test. The data set is classed as functional, organism-based.
Data set [2] can be described thus: Drug uptake in gerbil brain at 10 mg/kg, ip after 36 mins. The following applies: gerbillinae, read-out: Drug uptake. The data set is classed as ADME, organism-based. More on the design: dose 10 mg/kg, route intraperitoneal. A digest of the protocol: (§1)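 Gerbils given IP doses as a solution in 100% PEG-400. Brain and serum sampled 36 min post-injection, covering the time from dosing to the end of the behavioral test. Values are means (n = 3) with SD.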

A short description of data set [3]: Drug uptake in gerbil serum at 0.1 mg/kg, ip after 36 mins. The format is ADME, organism-based. More on the design: dose 0.1 mg/kg, route intraperitoneal. The following applies: gerbillinae, read-out: Drug uptake. A digest of the protocol: as §1
The nature of data set [4]: Ratio of drug level in brain to serum in gerbil at 30 mg/kg, ip after 36 mins. The data set is classed as ADME, organism-based. More on the design: dose 30 mg/kg, route intraperitoneal. The conditions noted are these: gerbillinae. A digest of the protocol:
(§2)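 Gerbils given single IP dose in 100% PEG-400 (0.1–30 mg/kg); brain and serum sampled 36 min post-dose, matching the interval from dosing to end of forced swim test. Drug concentrations (nM) measured in each matrix and brain-to-serum ratio calculated; mean of n = 3 with SD.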

Data set [5] can be described thus: Ratio of drug level in brain to serum in gerbil at 1 mg/kg, ip after 36 mins. The format is ADME, organism-based. Also on record: dose 1 mg/kg, route intraperitoneal. The following applies: gerbillinae. A digest of the protocol: as §2
Data set [6] deals with Histamine H1 receptor (Homo sapiens) (UniProt P35367). The experiment in a line: Inhibition of histamine H1 receptor (unknown origin) at 10 uM. In short, it runs like this:
(§3)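 Screened at 10 µM in a commercial panel of over 70 receptors. Significance threshold set at ≥50% inhibition.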

Data set [7] deals with Sodium-dependent dopamine transporter (Homo sapiens, UniProt Q01959). Briefly: Inhibition of DAT (unknown origin) at 10 uM. In short, it runs like this: as §3
The nature of data set [8]: Drug uptake in gerbil serum at 3 mg/kg, ip after 36 mins. More on the design: dose 3 mg/kg, route intraperitoneal. The format is ADME, organism-based. The conditions noted are these: gerbillinae, read-out: Drug uptake. In short, it runs like this: as §1
Data set [9] is described as follows: Ratio of drug level in brain to serum in gerbil at 0.3 mg/kg, ip after 36 mins. The data set is classed as ADME, organism-based. More on the design: dose 0.3 mg/kg, route intraperitoneal. The conditions noted are these: gerbillinae. In short, it runs like this: as §2
For data set [10], the target named is T1, 5-hydroxytryptamine receptor 2C (Homo sapiens, UniProt P28335).
T1 sequence (P28335 whole entry): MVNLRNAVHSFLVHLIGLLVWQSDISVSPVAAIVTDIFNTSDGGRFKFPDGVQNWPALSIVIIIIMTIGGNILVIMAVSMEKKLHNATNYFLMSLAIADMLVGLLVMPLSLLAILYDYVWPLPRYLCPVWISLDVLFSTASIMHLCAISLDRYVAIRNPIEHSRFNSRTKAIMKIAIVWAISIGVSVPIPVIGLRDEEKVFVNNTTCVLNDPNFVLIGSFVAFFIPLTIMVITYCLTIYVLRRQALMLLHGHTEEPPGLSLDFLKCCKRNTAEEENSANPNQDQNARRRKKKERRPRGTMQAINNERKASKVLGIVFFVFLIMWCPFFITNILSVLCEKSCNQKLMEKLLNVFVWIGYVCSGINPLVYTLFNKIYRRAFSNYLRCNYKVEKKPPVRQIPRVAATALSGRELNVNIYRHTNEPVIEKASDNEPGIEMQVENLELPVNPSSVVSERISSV
Briefly: Inhibition of 5HT2C receptor (unknown origin).

In data set [11] the target is T2, 5-hydroxytryptamine receptor 1A (Homo sapiens, UniProt P08908).
T2 sequence (P08908 whole entry): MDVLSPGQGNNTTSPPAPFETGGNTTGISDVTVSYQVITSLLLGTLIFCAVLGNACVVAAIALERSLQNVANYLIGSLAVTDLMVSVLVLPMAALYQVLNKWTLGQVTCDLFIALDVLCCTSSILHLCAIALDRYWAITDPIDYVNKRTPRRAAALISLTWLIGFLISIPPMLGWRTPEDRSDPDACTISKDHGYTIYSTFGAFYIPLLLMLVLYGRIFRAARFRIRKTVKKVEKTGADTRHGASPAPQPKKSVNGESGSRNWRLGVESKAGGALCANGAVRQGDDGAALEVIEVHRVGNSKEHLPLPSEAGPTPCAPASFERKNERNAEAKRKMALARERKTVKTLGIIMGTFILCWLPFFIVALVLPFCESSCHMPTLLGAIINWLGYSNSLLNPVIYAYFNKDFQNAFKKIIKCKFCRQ
The experiment in a line: Inhibition of 5HT1A receptor (unknown origin).

The subject of data set [12] is Gerbillinae. Briefly: Antidepressant activity in gerbil assessed as decrease in immobility time at 0.1 mg/kg, ip administered for 30 mins prior to testing measured for 6 mins by forced swimming test relative to vehicle-treated control. The format is functional, organism-based. Also on record: dose 0.1 mg/kg.
The nature of data set [13]: Drug uptake in gerbil brain at 3 mg/kg, ip after 36 mins. The data set is classed as ADME, organism-based. Also on record: dose 3 mg/kg, route intraperitoneal. The following applies: gerbillinae, read-out: Drug uptake. A digest of the protocol: as §1
Data set [14] in a line: Drug uptake in gerbil serum at 10 mg/kg, ip after 36 mins. The data set is classed as ADME, organism-based. More on the design: dose 10 mg/kg, route intraperitoneal. The conditions noted are these: gerbillinae, read-out: Drug uptake. A digest of the protocol:
as §1

The nature of data set [15]: Drug uptake in gerbil serum at 30 mg/kg, ip after 36 mins. The format is ADME, organism-based. Also on record: dose 30 mg/kg, route intraperitoneal. The conditions noted are these: gerbillinae, read-out: Drug uptake. In short, it runs like this: as §1
The target of data set [16] is Sodium-dependent noradrenaline transporter (Homo sapiens, UniProt P23975). Briefly: Inhibition of NET (unknown origin) at 10 uM. A digest of the protocol:
as §3

The nature of data set [17]: Drug uptake in gerbil serum at 0.3 mg/kg, ip after 36 mins. The format is ADME, organism-based. Also on record: dose 0.3 mg/kg, route intraperitoneal. The conditions noted are these: gerbillinae, read-out: Drug uptake. In short, it runs like this:
as §1

The target in data set [18] is Histamine H2 receptor (Homo sapiens) (UniProt P25021). Briefly: Inhibition of histamine H2 receptor (unknown origin) at 10 uM. In short, it runs like this: as §3
Data set [19] in a line: Ratio of drug level in brain to serum in gerbil at 10 mg/kg, ip after 36 mins. More on the design: dose 10 mg/kg, route intraperitoneal. The following applies: gerbillinae. The data set is classed as ADME, organism-based. In short, it runs like this:
as §2

Data set [20] concerns the target 5-hydroxytryptamine receptor 2B (Homo sapiens, UniProt P41595). The conditions noted are these: 10 uM.
Data set [21] can be described thus: Drug uptake in gerbil serum at 1 mg/kg, ip after 36 mins. The data set is classed as ADME, organism-based. More on the design: dose 1 mg/kg, route intraperitoneal. The conditions noted are these: gerbillinae, read-out: Drug uptake. In short, it runs like this:
as §1

Data set [22] deals with Sodium-dependent serotonin transporter (Homo sapiens, UniProt P31645). The data set is classed as cell-based, HEK293.
For a further data set, the target named is T3, Substance-K receptor (Homo sapiens, UniProt P21452).
T3 sequence (P21452 whole entry): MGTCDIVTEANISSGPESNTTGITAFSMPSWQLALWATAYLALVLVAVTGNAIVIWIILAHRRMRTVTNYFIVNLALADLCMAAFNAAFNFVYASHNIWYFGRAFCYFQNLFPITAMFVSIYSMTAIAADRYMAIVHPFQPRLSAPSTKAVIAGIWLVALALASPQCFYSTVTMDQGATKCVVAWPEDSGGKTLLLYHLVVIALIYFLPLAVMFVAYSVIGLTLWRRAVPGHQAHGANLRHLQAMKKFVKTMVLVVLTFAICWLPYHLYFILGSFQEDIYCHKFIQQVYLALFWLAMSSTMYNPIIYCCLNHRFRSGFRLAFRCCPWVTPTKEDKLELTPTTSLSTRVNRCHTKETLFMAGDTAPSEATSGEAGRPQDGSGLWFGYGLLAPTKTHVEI
The experiment in a line: Inhibition of NK2 receptor (unknown origin).

pIC50: −log10 of the molar value. Active and inactive are the calls of the source. Some results are limits rather than exact numbers.

Chain of Sodium-dependent serotonin transporter (P31645 whole entry): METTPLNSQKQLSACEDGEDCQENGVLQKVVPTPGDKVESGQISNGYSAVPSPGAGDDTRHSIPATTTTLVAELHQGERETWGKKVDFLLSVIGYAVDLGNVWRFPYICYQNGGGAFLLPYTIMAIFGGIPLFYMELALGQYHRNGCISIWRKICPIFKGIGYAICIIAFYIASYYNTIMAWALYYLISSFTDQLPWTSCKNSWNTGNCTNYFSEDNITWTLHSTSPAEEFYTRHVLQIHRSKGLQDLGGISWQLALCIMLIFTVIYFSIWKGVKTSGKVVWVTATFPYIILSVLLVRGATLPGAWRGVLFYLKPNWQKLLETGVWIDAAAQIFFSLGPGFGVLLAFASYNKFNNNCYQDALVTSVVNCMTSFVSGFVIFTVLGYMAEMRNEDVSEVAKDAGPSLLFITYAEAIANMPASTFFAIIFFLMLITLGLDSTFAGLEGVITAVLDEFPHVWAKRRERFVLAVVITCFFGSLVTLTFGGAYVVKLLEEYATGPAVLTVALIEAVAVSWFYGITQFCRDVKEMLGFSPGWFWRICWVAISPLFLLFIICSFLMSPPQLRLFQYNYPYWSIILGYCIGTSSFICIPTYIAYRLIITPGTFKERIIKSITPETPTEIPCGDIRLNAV
Chain of Histamine H1 receptor (Homo sapiens) (P35367 whole entry): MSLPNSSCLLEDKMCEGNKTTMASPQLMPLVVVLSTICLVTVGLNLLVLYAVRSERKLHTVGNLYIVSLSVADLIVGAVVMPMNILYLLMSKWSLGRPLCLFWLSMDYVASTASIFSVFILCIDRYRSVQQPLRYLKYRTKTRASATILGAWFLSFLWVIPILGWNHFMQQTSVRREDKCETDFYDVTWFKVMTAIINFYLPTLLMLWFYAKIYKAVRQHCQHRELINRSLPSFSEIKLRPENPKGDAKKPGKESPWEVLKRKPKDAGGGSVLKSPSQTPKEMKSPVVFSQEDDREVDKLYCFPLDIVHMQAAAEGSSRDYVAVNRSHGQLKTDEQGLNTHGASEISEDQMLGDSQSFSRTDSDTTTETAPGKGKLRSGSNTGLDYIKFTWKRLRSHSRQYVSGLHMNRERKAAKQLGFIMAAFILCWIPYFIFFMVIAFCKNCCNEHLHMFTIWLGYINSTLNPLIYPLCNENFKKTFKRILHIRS
Chain of Sodium-dependent dopamine transporter (Q01959 whole entry): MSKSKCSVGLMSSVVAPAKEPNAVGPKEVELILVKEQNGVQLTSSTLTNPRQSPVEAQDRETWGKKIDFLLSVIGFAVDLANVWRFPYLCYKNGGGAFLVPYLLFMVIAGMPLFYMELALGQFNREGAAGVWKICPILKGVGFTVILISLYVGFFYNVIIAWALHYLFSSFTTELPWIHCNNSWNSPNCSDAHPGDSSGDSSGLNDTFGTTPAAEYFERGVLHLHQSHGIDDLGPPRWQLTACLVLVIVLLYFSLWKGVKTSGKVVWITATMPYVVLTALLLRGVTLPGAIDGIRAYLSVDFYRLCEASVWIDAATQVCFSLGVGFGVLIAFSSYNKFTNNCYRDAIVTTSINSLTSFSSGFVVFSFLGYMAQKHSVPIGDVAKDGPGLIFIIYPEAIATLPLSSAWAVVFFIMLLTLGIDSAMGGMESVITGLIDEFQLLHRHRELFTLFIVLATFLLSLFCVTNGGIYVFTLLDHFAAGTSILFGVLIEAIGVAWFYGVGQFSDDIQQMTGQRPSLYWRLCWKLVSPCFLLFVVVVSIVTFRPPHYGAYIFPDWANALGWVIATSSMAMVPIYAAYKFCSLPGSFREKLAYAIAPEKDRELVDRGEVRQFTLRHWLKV
Chain of 5-hydroxytryptamine receptor 2B (P41595 whole entry): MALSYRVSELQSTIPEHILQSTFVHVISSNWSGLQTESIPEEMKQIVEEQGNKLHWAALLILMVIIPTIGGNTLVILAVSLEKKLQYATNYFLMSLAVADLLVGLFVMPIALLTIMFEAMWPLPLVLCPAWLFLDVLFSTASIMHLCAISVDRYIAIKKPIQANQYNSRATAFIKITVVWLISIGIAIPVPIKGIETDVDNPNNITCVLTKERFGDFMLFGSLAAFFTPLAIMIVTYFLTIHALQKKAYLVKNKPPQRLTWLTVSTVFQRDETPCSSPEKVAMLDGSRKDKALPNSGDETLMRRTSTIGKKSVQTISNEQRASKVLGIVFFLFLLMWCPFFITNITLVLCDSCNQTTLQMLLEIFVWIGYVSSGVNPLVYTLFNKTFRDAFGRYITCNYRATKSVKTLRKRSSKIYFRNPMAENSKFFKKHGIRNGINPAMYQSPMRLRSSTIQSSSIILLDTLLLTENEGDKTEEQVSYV
Chain of Sodium-dependent noradrenaline transporter (P23975 whole entry): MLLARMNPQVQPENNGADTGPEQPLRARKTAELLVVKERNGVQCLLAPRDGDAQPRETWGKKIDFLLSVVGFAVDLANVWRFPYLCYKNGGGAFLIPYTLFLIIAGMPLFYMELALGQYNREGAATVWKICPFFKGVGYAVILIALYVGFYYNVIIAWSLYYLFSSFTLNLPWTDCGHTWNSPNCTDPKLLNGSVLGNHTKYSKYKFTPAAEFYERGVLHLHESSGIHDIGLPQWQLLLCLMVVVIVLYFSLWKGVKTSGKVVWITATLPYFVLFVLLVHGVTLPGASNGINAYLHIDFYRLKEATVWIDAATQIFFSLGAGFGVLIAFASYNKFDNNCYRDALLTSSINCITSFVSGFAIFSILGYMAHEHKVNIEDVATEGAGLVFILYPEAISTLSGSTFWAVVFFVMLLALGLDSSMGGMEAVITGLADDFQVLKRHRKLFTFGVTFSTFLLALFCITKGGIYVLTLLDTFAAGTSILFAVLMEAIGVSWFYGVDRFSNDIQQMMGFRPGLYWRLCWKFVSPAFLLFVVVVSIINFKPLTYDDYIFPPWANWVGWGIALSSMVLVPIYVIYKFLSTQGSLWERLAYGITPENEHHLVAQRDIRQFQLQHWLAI
Chain of Histamine H2 receptor (Homo sapiens) (P25021 whole entry): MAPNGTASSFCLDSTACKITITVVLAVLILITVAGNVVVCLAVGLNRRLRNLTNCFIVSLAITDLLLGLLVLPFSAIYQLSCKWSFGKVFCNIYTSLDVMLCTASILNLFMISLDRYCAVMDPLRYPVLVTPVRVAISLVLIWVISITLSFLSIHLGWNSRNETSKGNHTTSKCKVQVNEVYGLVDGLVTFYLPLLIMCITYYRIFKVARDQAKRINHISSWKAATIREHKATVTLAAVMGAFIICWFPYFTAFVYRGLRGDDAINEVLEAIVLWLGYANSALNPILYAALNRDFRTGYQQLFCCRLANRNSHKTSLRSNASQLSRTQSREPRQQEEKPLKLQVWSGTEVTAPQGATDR

Consider `FC(F)(F)c1cc(COCC2(c3ccccc3)CCNCC2)cc(C(F)(F)F)c1`, for which the result in the data set on Gerbillinae [1] was Active. The concentration at 0.6 h in [2] worked out at 4300 nM; in data set [3], 3.6 nM; in data set [8], 210 nM; in [13], 880 nM; in [14] it was 730 nM; in [15] it was 2300 nM. In addition, the concentration at 0.6 h came to 12 nM in data set [17] and 35 nM in data set [21]. Besides, the Kp – broadly, tissue or fluid exposure divided by exposure in the circulation – at 0.6 h in data set [4] turned out to be 2.3; in [5], 3.2; in [9], 3.2; in data set [19] it was 5.2. Also, the inhibition entry in [6], in [7], in data set [16], in [18] and in [20] was “Active” throughout. The pIC50 – broadly, the IC50 on a negative log10 scale, so that one unit is a factor of ten – in data set [10] was under 6.00; in [11], under 6.00; in data set [22], 9.00; at Substance-K receptor, under 6.00. Besides, the outcome in the data set on Gerbillinae [12] was inactive.
